In ChEMBL document CHEMBL1275590, “Novel arylimidamides for treatment of visceral leishmaniasis” (Antimicrob Agents Chemother, 2010):
Calls of active or inactive are those of the source. No cut-off for these calls is given here.

Experiments:
[1] = Half life in rat liver microsome by HPLC-MS/MS analysis in presence of 10 uM NADPH; format: ADME; conditions: liver microsomes
Procedure, shortened: (§1)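 Pooled liver microsomes (human, mouse, rat) with NADPH. Substrate added from DMSO to final 0.1, 1.0 or 10 μM, with 0.5% (vol/vol) organic solvent. Incubated at 37°C for up to 60 min. Stopped with 2 volumes of 7:1 methanol-water containing 0.1% TFA and 30 nM internal standard, then centrifuged. Remaining substrate was measured by HPLC-MS/MS, and t1/2 was obtained by one-phase exponential decay fit (t1/2 = 0.693/k).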

[2] = system: Leishmania donovani; experiment: Antileishmanial activity against Leishmania donovani axenic amastigotes; format: functional, organism-based
[3] = system: Mus musculus; experiment: Renal toxicity in BALB/c mouse assessed as phosphorus level in serum at 5 mg/kg/day, iv administered for five days (Rvb= 6.1 mg/dl); format: organism-based; design: route intravenous; conditions: in vivo
Procedure, shortened: (§2)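 Female BALB/c mice (n = 5 per dose), dosed once daily for 5 consecutive days p.o. (20 ml/kg) or i.v. (10 ml/kg) with compound in sterile water, prepared fresh daily under yellow light. Vehicle controls n = 5 per route. Clinical observations, body weights, serum chemistry and hematology on day 6 before necropsy; histopathology of formalin-fixed tissues. Chemistry analysed by one-way ANOVA with Dunnett's posttest.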

[4] = Half life in mouse liver microsome by HPLC-MS/MS analysis in presence of 10 uM NADPH; format: ADME; conditions: liver microsomes; procedure, shortened: as §1
[5] = system: Leishmania donovani; experiment: Antileishmanial activity against Leishmania donovani promastigotes in ip dosed BALB/c mouse assessed as inhibition of liver parasitemia; format: functional, organism-based
Procedure, shortened: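 Murine VL model in L. donovani-infected mice. Compounds were dissolved in water and given i.p. or p.o. once daily for 5 days (4 days for one i.p. regimen). Liver parasitemia was compared with untreated controls by unpaired Student's t test, P ≤ 0.05.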

[6] = system: Mus musculus; experiment: Hepatotoxicity in BALB/c mouse assessed as alkaline phosphatase level in serum at 5 mg/kg/day, iv administered for five days (Rvb= 134 U/L); format: toxicity, organism-based; design: route intravenous; conditions: in vivo
[7] = system: Leishmania donovani; experiment: Antileishmanial activity against intracellular Leishmania donovani LV82 amastigotes infected in CD-1 mouse peritoneal macrophage; format: functional, organism-based
Procedure, shortened: (§3)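 CD-1 mouse peritoneal macrophages, 5 × 10^4 cells/well in RPMI 1640 + 10% heat-inactivated FBS, adhered overnight. Infected overnight with stationary-phase LV82 promastigotes (5:1 parasite:macrophage), 37°C, 5% CO2. Medium then replaced with compound or vehicle for 72 h at 37°C. Methanol-fixed, Giemsa-stained; % infected macrophages counted at ×1,000. IC50 by four-parameter logistic nonlinear regression.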

[8] = AUC (0 to infinity) in Swiss Webster mouse at 1 mg/kg, iv by HPLC-MS/MS analysis; format: ADME, organism-based; design: time infinity, dose 1 mg/kg, route intravenous; conditions: plasma
Procedure, shortened: (§4)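 Male Swiss Webster mice, n = 3 per time point. For i.v., the compound was dissolved in sterile water, diluted 1:1 with 2× saline, and given as a tail-vein bolus over ~10–20 s. For p.o., it was given by gavage in sterile water. Dose volume was 5 ml/kg. Terminal plasma was taken from 5 min to 72 h and measured by HPLC-MS/MS (calibration 2.5–10,000 nM). Parameters came from noncompartmental analysis.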

[9] = system: Mus musculus; experiment: Hepatotoxicity in BALB/c mouse assessed as ALT level in serum at 25 mg/kg/day, po administered for five days (Rvb= 36 U/L); format: toxicity, organism-based; design: route oral; conditions: in vivo
[10] = system: Leishmania donovani; experiment: Antileishmanial activity against antimony resistant Leishmania donovani MC4-R infected in mouse J774 macrophage; format: functional, organism-based
[11] = Half life in rat liver microsome by HPLC-MS/MS analysis in presence of 1 uM NADPH; format: ADME; conditions: liver microsomes; procedure, shortened: as §1
[12] = system: Mus musculus; experiment: Hepatotoxicity in BALB/c mouse assessed as ALT level in serum at 20 mg/kg/day, iv administered for five days (Rvb= 34 U/L); format: toxicity, organism-based; design: route intravenous; conditions: in vivo
[13] = system: Mus musculus; experiment: Renal toxicity in BALB/c mouse assessed as phosphorus level in serum at 20 mg/kg/day, iv administered for five days (Rvb= 6.1 mg/dl); format: organism-based; design: route intravenous; conditions: in vivo; procedure, shortened: as §2
[14] = Half life in human liver microsome by HPLC-MS/MS analysis in presence of 1 uM NADPH; format: ADME; conditions: liver microsomes
Procedure, shortened: (§5)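 Pooled liver microsomes with NADPH. Substrate at final 0.1, 1.0 and 10 μM with 0.5% DMSO, incubated up to 60 min at 37°C. Reactions were stopped with 7:1 methanol-water containing 0.1% TFA and 30 nM internal standard. Remaining substrate was measured by HPLC-MS/MS, and t1/2 came from a one-phase exponential decay fit.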

[15] = Cmax in Swiss Webster mouse at 1 mg/kg, iv by HPLC-MS/MS analysis; format: ADME, organism-based; design: dose 1 mg/kg, route intravenous; conditions: in vivo; procedure, shortened: as §4
[16] = system: Leishmania donovani; experiment: Antileishmanial activity against intracellular Leishmania donovani LV82 amastigotes; format: functional, organism-based; procedure, shortened: as §3
[17] = Half life in rat liver microsome by HPLC-MS/MS analysis in presence of 0.1 uM NADPH; format: ADME; conditions: liver microsomes; procedure, shortened: as §1
[18] = system: Mus musculus; experiment: Renal toxicity in BALB/c mouse assessed as blood urea nitrogen level in serum at 25 mg/kg/day, po administered for five days (Rvb= 29 mg/dl); format: organism-based; design: route oral; conditions: in vivo; procedure, shortened: as §2
[19] = Half life in golden Syrian hamster liver microsome by HPLC-MS/MS analysis in presence of 1 uM NADPH; format: ADME, Mesocricetus auratus; conditions: liver microsomes; procedure, shortened: as §5
[20] = system: Leishmania donovani; experiment: Antileishmanial activity against antimony resistant Leishmania donovani MC8-R infected in mouse J774 macrophage; format: functional, organism-based
[21] = system: Mus musculus; experiment: Renal toxicity in BALB/c mouse assessed as blood urea nitrogen level in serum at 5 mg/kg/day, iv administered for five days (Rvb= 20 mg/dl); format: organism-based; design: route intravenous; conditions: in vivo; procedure, shortened: as §2
[22] = system: Mus musculus; experiment: Hepatotoxicity in BALB/c mouse assessed as alkaline phosphatase level in serum at 50 mg/kg/day, po administered for five days (Rvb= 129 U/L); format: toxicity, organism-based; design: route oral; conditions: in vivo
[23] = system: Mus musculus; experiment: Hepatotoxicity in BALB/c mouse assessed as AST level in serum at 20 mg/kg/day, iv administered for five days (Rvb= 65 U/L); format: toxicity, organism-based; design: route intravenous; conditions: in vivo
[24] = Clearance in Swiss Webster mouse at 1 mg/kg, iv by HPLC-MS/MS analysis; format: ADME, organism-based; design: dose 1 mg/kg, route intravenous; conditions: in vivo; procedure, shortened: as §4
[25] = Half life in mouse liver microsome by HPLC-MS/MS analysis in presence of 1 uM NADPH; format: ADME; conditions: liver microsomes; procedure, shortened: as §1
[26] = Half life in golden Syrian hamster liver microsomes by HPLC-MS/MS analysis in presence of 0.1 uM NADPH; format: ADME, Mesocricetus auratus, Microsome; procedure, shortened: as §5
[27] = system: Leishmania donovani; experiment: Antileishmanial activity against […] Leishmania donovani AG83-S infected in mouse J774 macrophage; format: functional, organism-based
[28] = system: Leishmania major; experiment: Antileishmanial activity against intracellular Leishmania major amastigotes; format: functional, organism-based
[29] = Half life in mouse liver microsome by HPLC-MS/MS analysis in presence of 0.1 uM NADPH; format: ADME; conditions: liver microsomes; procedure, shortened: as §1
[30] = system: Mus musculus; experiment: Hepatotoxicity in BALB/c mouse assessed as AST level in serum at 50 mg/kg/day, po administered for five days (Rvb= 70 U/L); format: toxicity, organism-based; design: route oral; conditions: in vivo
[31] = system: Mus musculus; experiment: Hepatotoxicity in BALB/c mouse assessed as ALT level in serum at 50 mg/kg/day, po administered for five days (Rvb= 36 U/L); format: toxicity, organism-based; design: route oral; conditions: in vivo
[32] = system: Mus musculus; experiment: Hepatotoxicity in BALB/c mouse assessed as AST level in serum at 25 mg/kg/day, po administered for five days (Rvb= 70 U/L); format: toxicity, organism-based; design: route oral; conditions: in vivo

CCOc1cc(NC(=N)c2ccccn2)ccc1-c1ccc(-c2ccc(NC(=N)c3ccccn3)cc2OCC)o1
half-life [1]: > 2 h | IC50 [2]: 500 nM | Activity [3]: 7.1 mg/dL | half-life [4]: > 2 h | Activity [5]: Active | Activity [6]: 113 U/L | IC50 [7]: 4500 nM | AUC(0-inf) [8]: 0.56 µM·h | Activity [9]: 31 U/L | IC50 [10]: 150 nM | half-life [11]: > 2 h | Activity [12]: 57 U/L | Activity [13]: 7.3 mg/dL | half-life [14]: > 2 h | Cmax [15]: 370 nM | IC50 [16]: 18 nM | half-life [17]: 1.33 h | Activity [18]: 29 mg/dL | half-life [19]: > 2 h | IC50 [20]: 160 nM | Activity [21]: 18 mg/dL | Activity [22]: 130 U/L | Activity [23]: 89 U/L | clearance [24]: 45 mL/min/kg | half-life [25]: 0.783 h | half-life [26]: 1.25 h | IC50 [27]: 130 nM | IC50 [28]: 26 nM | half-life [29]: 0.25 h | Activity [30]: 77 U/L | Activity [31]: 34 U/L | Activity [32]: 67 U/L

CC(C)Oc1cc(NC(=N)c2ccccn2)ccc1-c1ccc(-c2ccc(NC(=N)c3ccccn3)cc2OC(C)C)o1
half-life [1]: > 2 h | IC50 [2]: 500 nM | Activity [3]: 7 mg/dL | half-life [4]: > 2 h | Activity [5]: Active | Activity [6]: 103 U/L | IC50 [7]: 2800 nM | AUC(0-inf) [8]: 2.53 µM·h | Activity [9]: 44 U/L | IC50 [10]: 76 nM | half-life [11]: > 2 h | Activity [12]: 50 U/L | Activity [13]: 6.5 mg/dL | half-life [14]: > 2 h | Cmax [15]: 1090 nM | IC50 [16]: 36 nM | half-life [17]: 1.6 h | Activity [18]: 27 mg/dL | half-life [19]: > 2 h | IC50 [20]: 64 nM | Activity [21]: 19 mg/dL | Activity [22]: 123 U/L | Activity [23]: 76 U/L | clearance [24]: 9.9 mL/min/kg | half-life [25]: > 2 h | half-life [26]: 0.65 h | IC50 [27]: 90 nM | IC50 [28]: 14 nM | half-life [29]: 0.433 h | Activity [30]: 90 U/L | Activity [31]: 45 U/L | Activity [32]: 75 U/L
